Paper PMC8197731 (The journal of pain, 2021)
Entries after “also recorded” stand apart in the source; their conditions may differ.

Columns and labels:
WT and PAR3^−/− mice [1] = experiment: Mechanical paw withdrawal threshold; assay type: in vivo, mouse
WT and PAR3^−/− mice [2] = experiment: Facial grimacing; assay type: in vivo, mouse; conditions: for facial grimacing, WT and PAR3^−/− / facial grimacing, PAR3^−/− and WT: male
WT and PAR3^−/− mice [3] = assay type: in vivo, mouse
WT and PAR3^−/− mice [4] = assay type: in vivo, mouse; remark: listed apart in the source
Outline: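 Eight-week-old male mice were primed by intraplantar injection and allowed to recover completely (14 d), then given 100 ng PGE2 into the same hind paw. Facial expressions were video-recorded with mice placed individually in 9×5×5 cm cubicles, using an adapted mouse grimace scale protocol. Scores were averaged per time point for each cohort, with 4 mice per genotype.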

[5] = tested on: lamina IIo neurons in lumbar segments of mouse spinal cord
rat astrocytes = conditions: ref [60]; cited from earlier work
[6] = tested on: human smooth muscle cells; conditions: ref [6]; cited from earlier work
[7] = tested on: human A-498 carcinoma cells; conditions: ref [35]; cited from earlier work
mouse lung fibroblasts = conditions: ref [35]; cited from earlier work
[8] = tested on: HEK293 cells not induced to express PAR3; experiment: RTCA; assay type: cell-based; conditions: varying concentrations of C660; Cell Index
Outline: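 Uninduced HEK293 Flp-In T-Rex cells were plated on poly-L-lysine E-plates in DMEM/F12 with 5% FBS, run alongside tetracycline-induced cells. Compound was added in quadruplicate at varying final concentrations once impedance stabilized (~6 h). Cell Index, calculated as (Zi−Z0)/15 Ω, was recorded every minute for 4 h, and peak changes after addition were taken.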

WT and PAR3^−/− mice [9] = experiment: Thermal sensitivity; assay type: in vivo, mouse; conditions: C660, Hargreaves
[10] = Solubility of the synthesized ligands; assay type: physicochemical; conditions: aqueous buffers (as printed for C751)
human PAR3 [11] = target: T1, human PAR3 (Homo sapiens, UniProt O00254); experiment: RTCA; assay type: cell-based
T1 sequence (O00254 22-374): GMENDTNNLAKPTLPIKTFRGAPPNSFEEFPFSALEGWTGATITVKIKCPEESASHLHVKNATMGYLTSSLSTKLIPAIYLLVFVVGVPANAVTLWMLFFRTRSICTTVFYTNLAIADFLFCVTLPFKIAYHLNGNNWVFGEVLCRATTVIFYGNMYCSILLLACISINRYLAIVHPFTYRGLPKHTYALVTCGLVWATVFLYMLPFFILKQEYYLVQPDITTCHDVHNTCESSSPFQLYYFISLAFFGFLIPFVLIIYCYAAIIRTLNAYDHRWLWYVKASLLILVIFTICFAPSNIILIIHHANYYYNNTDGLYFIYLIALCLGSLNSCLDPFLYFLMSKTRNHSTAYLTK
Outline: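 HEK293 Flp-In T-Rex cells stably carrying human PAR3 were induced with tetracycline (0.3 or 1 μg/mL, 48 h), then plated on poly-L-lysine E-plates in DMEM/F12 with 5% FBS. At Cell Index stabilization (~6 h), compound was added in quadruplicate at varying final concentrations. CI was read every minute for 4 h. Peak CI changes were normalized to percent of the plate's peak response, and EC50 was fitted across multiple plates.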

human PAR3 [12] = target: T1, human PAR3; conditions: COS-7 cells transfected with human PAR3; ref [30]; cited from earlier work
Murine PAR3 = conditions: COS-7 cells transfected with murine PAR3; ref [47]; cited from earlier work
[13] = 2AT 30 pmol, hind paw, n = 4/group
[14] = primed with 2AT 30 pmol, i.pl, PGE2 100 ng after 14 d, n = 4/group
[15] = primed with IL-6 0.1 ng, i.pl, PGE2 100 ng after 14 d, n = 4/group
[16] = TFFLLR-NH2 100 μg, i.pl, male, n = 4/group
[17] = C660 30 pmol intraplantar, WT male mice, n = 4/group
[18] = thrombin 10 units, i.pl, male, n = 4/group
[19] = thrombin 10 units, i.pl, male, n = 4/group, listed as thrombin

Compound: 2-aminothiazo-4-yl-LIGRL-NH2 [Compound 2AT, reference compound]
- mechanical hypersensitivity, WT and PAR3^−/− (WT and PAR3^−/− mice [1]; 2AT 30 pmol, hind paw, male, n = 4/group): significantly increased (A) mechanical hypersensitivity; also recorded: did not show any differences in acute responses in PAR3^−/− mice
- duration of mechanical hypersensitivity, WT and PAR3^−/− (WT and PAR3^−/− mice [1]; [13]): up to 5 hours
- facial grimacing, WT and PAR3^−/− (WT and PAR3^−/− mice [2]; [13]): significantly increased (A) mechanical hypersensitivity (B) and facial grimacing
- duration of facial grimacing, WT and PAR3^−/− (WT and PAR3^−/− mice [2]; [13]): up to 5 hours
- duration of mechanical hyperalgesia after PGE2 (priming), WT (WT and PAR3^−/− mice [3]; primed with 2AT 30 pmol, i.pl, PGE2 100 ng after 14 d, WT): up to 24 hours
- mechanical hyperalgesia after PGE2 (priming), WT and PAR3^−/− (WT and PAR3^−/− mice [3]; [14]): profound deficit in priming in the PAR3^−/− mice; also recorded: robust in the WT group only; also recorded: loss of hyperalgesic priming
- priming effect size (von Frey), WT vs PAR3^−/− (WT and PAR3^−/− mice [3]; primed with 2AT 30 pmol, i.pl, PGE2 100 ng after 14 d, unpaired t-test): significant genotype difference between WT and PAR3^−/− groups
- facial grimacing after PGE2 (priming), WT and PAR3^−/− (WT and PAR3^−/− mice [4]; [14]): increased in both groups

Compound: NC1=N[C@H](O)[C@H]2[C@H]3O[C@]4(O)O[C@@H]([C@@H](O)[C@@]2(N1)[C@@H]4O)[C@]3(O)CO [Tetrodotoxin (TTX), Tetrodotoxin, reference compound]
- effect of TTX on C660-induced increase of synaptic event frequency [5]: did not influence the effect of C660 on the increased frequency of synaptic events

Compound: AYPGKF-NH2 [reference compound]
- paw withdrawal threshold, WT and PAR3^−/− (WT and PAR3^−/− mice [1]; AYPGKF-NH2 100 μg, hind paw, male, n = 4/group): did not significantly change withdrawal thresholds and grimacing in WT while a transient effect was seen in PAR3^−/− mice; also recorded: did not change significantly in both WT and PAR3^−/− mice groups
- facial grimacing, PAR3^−/−, 1 hr (WT and PAR3^−/− mice [2]; AYPGKF-NH2 100 μg, i.pl, PAR3^−/−, 1 hr post-injection, n = 4/group): transiently increased
- facial grimacing, WT and PAR3^−/− (WT and PAR3^−/− mice [2]; AYPGKF-NH2 100 μg, i.pl, n = 4/group): did not significantly change withdrawal thresholds and grimacing in WT while a transient effect was seen in PAR3^−/− mice

Compound: IL-6: inflammatory cytokine interleukin 6
- hyperalgesic priming (paw withdrawal), PAR3^−/− vs WT (WT and PAR3^−/− mice [3]; [15]): not significantly affected by PGE2 treatment in comparison to WT mice; also recorded: hyperalgesic priming was diminished as measured by mechanical hypersensitivity and grimacing in PAR3^−/− mice; also recorded: loss of hyperalgesic priming
- hyperalgesic priming (facial grimacing), PAR3^−/− vs WT (WT and PAR3^−/− mice [4]; [15]): not significantly affected by PGE2 treatment in comparison to WT mice; also recorded: hyperalgesic priming was diminished as measured by mechanical hypersensitivity and grimacing in PAR3^−/− mice

Compound: TFFLLR-NH2 [reference compound]
- mechanical hypersensitivity, PAR3^−/− vs WT (WT and PAR3^−/− mice [1]; [16]): significantly more robust and prolonged in PAR3^−/− mice; also recorded: more marked in the latter group. Cumulatively, the genotypic differences throughout 48 hours post-injection were significant
- mechanical withdrawal threshold, WT and PAR3^−/− (WT and PAR3^−/− mice [1]; [16]): induced mechanical hypersensitivity in both WT and PAR3^−/−; also recorded: significantly reduced mechanical withdrawal thresholds in WT and PAR3^−/− mice
- duration of facial grimacing, PAR3^−/− (WT and PAR3^−/− mice [2]; TFFLLR-NH2 100 μg, i.pl, PAR3^−/−): up to 5 hours
- facial grimacing, PAR3^−/− and WT (WT and PAR3^−/− mice [2]; TFFLLR-NH2 100 μg, i.pl, n = 4/group): induced prolonged facial grimacing in PAR3^−/− but not WT mice

Compound: TFRGAP
- Ca2+ response in rat astrocytes (rat astrocytes): elicited a Ca^2+ response in rat astrocytes
- Ca2+ response in human smooth muscle cells [6]: elicited a Ca^2+ response in rat astrocytes [60] and human smooth muscle cells
- ERK activation, A-498 cells [7]: induced extracellular regulated kinase (ERK) activation via PAR1 rather than PAR3
- ERK activation, mouse lung fibroblasts (mouse lung fibroblasts): induced extracellular regulated kinase (ERK) activation via PAR1 rather than PAR3

Compound: TFRGAPPNSFEEF-pego3-Hdc [Compound C660]
- RTCA response, cells not induced to express PAR3 [8]: did not show a response; also recorded: absent when PAR3 is not expressed
- mEPSC amplitude [5]: no change in amplitude
- mEPSC frequency [5]: increased the frequency of mEPSCs
- paw withdrawal threshold, PAR3^−/− (WT and PAR3^−/− mice [1]; C660 30 pmol intraplantar, PAR3^−/− male mice, n = 4/group): induces mechanical hypersensitivity and facial grimacing in WT but not PAR3^−/− mice; also recorded: significantly reduced paw withdrawal thresholds in the WT but not PAR3^−/− group; also recorded: little acute effect; also recorded: absent in PAR3 deficient mice
- duration of mechanical hypersensitivity, WT (WT and PAR3^−/− mice [1]; [17]): up to 24 hrs
- paw withdrawal threshold, WT (WT and PAR3^−/− mice [1]; [17]): induced mechanical hypersensitivity; also recorded: significantly reduced paw withdrawal thresholds; also recorded: prolonged mechanical hypersensitivity
- facial grimacing overall effect size, WT vs PAR3^−/− (WT and PAR3^−/− mice [2]; C660 30 pmol intraplantar, 24 hr period, n = 4/group): did not differ significantly between groups
- facial grimacing, PAR3^−/− (WT and PAR3^−/− mice [2]; C660 30 pmol intraplantar, PAR3^−/− mice): facial grimacing in WT but not PAR3^−/− mice; also recorded: little acute effect
- facial grimacing, WT (WT and PAR3^−/− mice [2]; [17]): transient increase in facial grimacing was observed with the WT cohort at the 1 hr time point; also recorded: noted in WT mice, although changes were transient
- hyperalgesic priming (paw withdrawal), PAR3^−/− (WT and PAR3^−/− mice [3]; primed with C660 30 pmol, PGE2 100 ng i.pl after 14 days, PAR3^−/−, n = 4/group): partially attenuated in PAR3^−/− cohort; also recorded: greatly reduced
- hyperalgesic priming (paw withdrawal), WT (WT and PAR3^−/− mice [3]; primed with C660 30 pmol, PGE2 100 ng i.pl after 14 days, WT, n = 4/group): caused hyperalgesic priming in WT mice
- affective (grimace) response to PGE2 after priming, WT vs PAR3^−/− (WT and PAR3^−/− mice [4]; primed with C660 30 pmol, PGE2 100 ng i.pl after 14 days): robust affective response in WT but not PAR3^−/− mice
- heat sensitivity (WT and PAR3^−/− mice [9]): did not note any changes in heat sensitivity in either strain of mice

Compound: TFRGAPPNSFEEF-pego3-KLIPAIYLLVFVVGV-amide [Compound C751]
- solubility [10]: low solubility

Compound: TFRGAPPNSFEEF-pego3-KRRPAIYLLVFVVGV-amide [Compound C752]
- activity in RTCA (human PAR3 [11]): not active
- solubility [10]: improved

Compound: Thrombin
- mechanical hypersensitivity, PAR3^−/− vs WT (WT and PAR3^−/− mice [1]; [18]): significantly greater in PAR3^−/− mice at 1, 3, and 5 hours post-injection
- mechanical hypersensitivity, WT and PAR3^−/− (WT and PAR3^−/− mice [1]; [18]): induced lasting mechanical hypersensitivity in both WT and PAR3^−/− mice
- mechanical hypersensitivity, PAR3^−/− vs WT (WT and PAR3^−/− mice [1]; [19]): significantly more robust and prolonged in PAR3^−/− mice
- mechanical hypersensitivity, WT and PAR3^−/− (WT and PAR3^−/− mice [1]; [19]): induced mechanical hypersensitivity in both WT and PAR3^−/−
- duration of facial grimacing, PAR3^−/− (WT and PAR3^−/− mice [2]; thrombin 10 units, i.pl, PAR3^−/−): up to 5 hours
- facial grimacing, PAR3^−/− and WT (WT and PAR3^−/− mice [2]; thrombin 10 units, i.pl, n = 4/group): significantly increased facial grimacing in PAR3^−/− but not WT mice
- phosphoinositide signaling, human PAR3 (human PAR3 [12]): able to trigger robust phosphoinositide signaling
- signaling, murine PAR3 (Murine PAR3): unable to signal on its own in response to thrombin

Compound: carrageenan
- acute response, WT vs PAR3^−/− (WT and PAR3^−/− mice [1]; carrageenan, male mice (Supplementary Fig. S5A–B)): male WT and PAR3^−/− mice responded similarly to the inflammagen acutely
- acute response and hyperalgesic priming, female (WT and PAR3^−/− mice [3]; carrageenan, 8-week old female mice (Supplementary Fig. S6A–D)): loss of hyperalgesic priming occurred in both male and female mice
- hyperalgesic priming, PAR3^−/− vs WT, male (WT and PAR3^−/− mice [3]; primed with carrageenan, male mice (Supplementary Fig. S5C–D)): hyperalgesic priming was again reduced in the PAR3^−/− mice; also recorded: loss of hyperalgesic priming
